Here are results for two molecules from ChEMBL document CHEMBL4145530, “Design, synthesis and pharmacological evaluation of N-benzyl-piperidinyl-aryl-acylhydrazone derivatives as donepezil hybrids: Discovery of novel multi-target anti-alzheimer prototype drug candidates” (Eur J Med Chem, 2018).

For orientation: Ki means a measure of affinity in units of concentration, obtained from inhibition or displacement. The inhibition is how much of the control response was suppressed. In general, IC50 refers to the concentration that inhibits the measured activity by half. Low readings indicate inhibition by little substance, high ones a need for much substance.

Active and inactive are the calls of the source. The rule behind the calls is not given here.

One data set addresses Acetylcholinesterase (Electrophorus electricus, UniProt O42275). The data set can be described thus: Non-competitive inhibition of electric eel AChE using acetylthiocholine iodide as substrate preincubated for 10 mins followed by substrate addition by Ellman's method. Summed up: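 Substrate-competition kinetics with E. electricus AChE by Ellman's method: 10 min enzyme–DTNB–compound preincubation in 0.1 M phosphate, pH 7.4, then acetylthiocholine; A412 was read every 12 s for 5 min at rt. Three independent data sets, each in triplicate, were averaged and fitted to a simple noncompetitive model. That model was compared with mixed linear inhibition by AICc probability ratio.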
Background: In Ellman's method for cholinesterases, released thiocholine reacts with DTNB.

The subject of data set [1] is Mus musculus. The data set can be described thus: Antinociceptive activity in formalin-induced Swiss mouse model of hyperalgesia assessed as time spent licking the injected paw in last phase at […], po pretreated for 1 hr followed by formalin injection and measured at 20 to 30 mins (reference value: 135.8 +/- 10.7 secs). In kind it is functional.
Data set [2] deals with T1, Prostaglandin G/H synthase 1 (Ovis aries) (UniProt P05979).
T1 sequence (whole entry): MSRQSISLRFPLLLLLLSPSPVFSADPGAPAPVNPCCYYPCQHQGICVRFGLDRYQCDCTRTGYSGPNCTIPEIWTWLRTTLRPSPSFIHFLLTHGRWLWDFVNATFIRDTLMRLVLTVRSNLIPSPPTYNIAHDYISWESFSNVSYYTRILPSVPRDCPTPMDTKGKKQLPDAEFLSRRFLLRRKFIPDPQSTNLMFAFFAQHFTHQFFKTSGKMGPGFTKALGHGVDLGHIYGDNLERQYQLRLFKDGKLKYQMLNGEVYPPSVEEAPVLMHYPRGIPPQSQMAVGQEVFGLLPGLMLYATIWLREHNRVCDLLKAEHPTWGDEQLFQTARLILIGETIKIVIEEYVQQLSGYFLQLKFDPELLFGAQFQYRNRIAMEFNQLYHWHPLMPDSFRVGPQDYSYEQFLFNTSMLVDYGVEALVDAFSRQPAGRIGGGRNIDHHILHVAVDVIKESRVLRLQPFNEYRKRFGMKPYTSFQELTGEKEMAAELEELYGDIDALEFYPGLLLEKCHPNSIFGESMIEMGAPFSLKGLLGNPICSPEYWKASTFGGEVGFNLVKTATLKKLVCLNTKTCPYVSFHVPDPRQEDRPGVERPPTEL
The data set can be described thus: Inhibition of ovine COX1 at 10 uM using arachidonic acid as substrate preincubated for 120 mins followed by substrate addition measured for 5 secs by chemiluminescence assay relative to control. Summed up:
(§1)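 COX-1 or COX-2 with heme was preincubated 120 min with compound (10 µM) in assay buffer. Arachidonic acid and a chemiluminescent substrate were then added at room temperature and peroxidative activity was read for 5 s; ibuprofen was the reference. Selectivity index was taken as the ratio of maximum COX-2 inhibition to COX-1 inhibition. Two independent experiments.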

The nature of data set [3]: Selectivity ratio of compound effect for inhibition of human COX2 to compound effect for inhibition of ovine COX1. Summed up:
as §1

The subject of data set [4] is Mus musculus. The data set can be described thus: Inhibition of serum COX1 level in Swiss mouse model of carragenan-induced paw edema at 100 mM/kg, po pretreated for 1 hr followed by carrageenan treatment measured after 3 hrs by ELISA. It counts as functional. Summed up: (§2)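 Swiss mice (n=8) received compound (100 mM/kg) or vehicle orally 1 h before intraplantar carrageenan; indomethacin was the positive control. Three hours later, blood was drawn from the heart under chloral hydrate anaesthesia and serum was collected. COX-1 and COX-2 protein was measured by sandwich ELISA read at 450 nm and expressed as percent COX level.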
On the technique in general: ELISA stands for enzyme-linked immunosorbent assay.

The subject of data set [5] is Mus musculus. The data set can be described thus: Inhibition of serum COX2 level in Swiss mouse model of carragenan-induced paw edema at 100 mM/kg, po pretreated for 1 hr followed by carrageenan treatment measured after 3 hrs by ELISA. In kind it is functional. Summed up:
as §2

In the next data set the test system is HepG2. The data set can be described thus: cells. To be noted: Homo sapiens, HepG2, 6 h. It counts as ADME, cell-based.
Data set [6] concerns SH-SY5Y. The data set can be described thus: cells. It counts as ADME, cell-based. The settings on record: Homo sapiens, 24 h.
Another data set concerns THP-1. The data set can be described thus: Anti-inflammatory activity in human THP1 cells assessed as inhibition of LPS-induced IL-1beta production at 10 uM after 24 hrs by ELISA relative to control. In kind it is functional. To be noted: THP-1, 24 h. Summed up:
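Human monocytic THP-1 cells (5×10^5 cells/mL) were given LPS 1 µg/mL with or without compound at 10 µM for 24 h. Cells were spun out at 500 × g and the medium kept at −80 °C. Secreted IL-1β and TNFα were measured with high-sensitivity ELISA. Three independent experiments.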

For data set [7], the system named is Mus musculus. The data set can be described thus: Anti-inflammatory activity in C57Bl/6 mouse model of amyloid beta (1 to 42) oligomer-induced neuroinflammation assessed as inhibition of microgliosis in CA1 region of ipsilateral hippocampus at 100 mg/kg, ip pretreated for 1.5 hrs followed by amyloid beta (1 to 42) oligomer addition and measured after 7 days by Iba-1 staining based assay. In kind it is functional, organism-based. Summed up: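 Male C57Bl/6 mice (25–30 g) got 100 mg/kg i.p. or vehicle 1.5 h before a unilateral right-hippocampal injection of Aβ1-42 oligomers (400 pmol/0.5 µL) or PBS. The oligomers were made by diluting the DMSO stock into PBS at 40 µM and holding at 4 °C for 48 h. After 7 days, brain sections were stained for Iba-1 (antigen retrieval, fluorescent secondary) and five CA1 images per hippocampus were taken; pixel density was read, n=10.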

Data set [8] relates to SH-SY5Y. The data set can be described thus: Neuroprotection in human SH-SY5Y cells assessed as inhibition of amyloid beta (1 to 42) oligomer-induced neuronal death at 10 uM after 24 hrs by propidium iodide staining based fluorescence microscopic method. In kind it is functional, cell-based. Summed up:
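After plating at 5×10^3 cells/well and growing 24 h, SH-SY5Y cells were co-exposed to compound and Aβ1-42 oligomers (10 µM) for 24 h at 37 °C. Cells were stained with propidium iodide in PBS for 10 min. Dead cells were counted by fluorescence microscopy in four fields of 50–100 cells and expressed as PI-positive/total × 100. Three independent experiments.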

In data set [9] the test system is Mus musculus. The data set can be described thus: Anti-inflammatory activity in C57Bl/6 mouse model of amyloid beta (1 to 42) oligomer-induced neuroinflammation assessed as inhibition of neurodegeneration in CA1 region of ipsilateral hippocampus at 100 mg/kg, ip pretreated for 1.5 hrs followed by amyloid beta (1 to 42) oligomer addition and measured after 7 days by Fluoro-Jade C staining based fluorescence microscopic assay. It counts as functional, organism-based. Summed up: (§3)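 C57Bl/6 male mice were dosed i.p. at 100 mg/kg 1.5 h before stereotactic right intrahippocampal Aβ1-42 oligomer injection (400 pmol/0.5 µL), with PBS as control. After 7 days, hippocampal sections were stained with Fluoro-Jade C (0.0001%) after NaOH/ethanol and permanganate steps. Five CA1 images per hippocampus were imaged under fluorescence and pixel intensity quantified, n=10.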

Data set [10] deals with Mus musculus. The data set can be described thus: Toxicity in C57Bl/6 mouse model of amyloid beta (1 to 42) oligomer-induced neuroinflammation assessed as induction of neurodegeneration in CA1 region of contralateral hippocampus at 100 mg/kg, ip pretreated for 1.5 hrs followed by amyloid beta (1 to 42) oligomer addition and measured after 7 days by Fluoro-Jade C staining based fluorescence microscopic assay. In kind it is organism-based. To be noted: in vivo, 168 h. The method, boiled down: as §3

Chain of Acetylcholinesterase (O42275 whole entry): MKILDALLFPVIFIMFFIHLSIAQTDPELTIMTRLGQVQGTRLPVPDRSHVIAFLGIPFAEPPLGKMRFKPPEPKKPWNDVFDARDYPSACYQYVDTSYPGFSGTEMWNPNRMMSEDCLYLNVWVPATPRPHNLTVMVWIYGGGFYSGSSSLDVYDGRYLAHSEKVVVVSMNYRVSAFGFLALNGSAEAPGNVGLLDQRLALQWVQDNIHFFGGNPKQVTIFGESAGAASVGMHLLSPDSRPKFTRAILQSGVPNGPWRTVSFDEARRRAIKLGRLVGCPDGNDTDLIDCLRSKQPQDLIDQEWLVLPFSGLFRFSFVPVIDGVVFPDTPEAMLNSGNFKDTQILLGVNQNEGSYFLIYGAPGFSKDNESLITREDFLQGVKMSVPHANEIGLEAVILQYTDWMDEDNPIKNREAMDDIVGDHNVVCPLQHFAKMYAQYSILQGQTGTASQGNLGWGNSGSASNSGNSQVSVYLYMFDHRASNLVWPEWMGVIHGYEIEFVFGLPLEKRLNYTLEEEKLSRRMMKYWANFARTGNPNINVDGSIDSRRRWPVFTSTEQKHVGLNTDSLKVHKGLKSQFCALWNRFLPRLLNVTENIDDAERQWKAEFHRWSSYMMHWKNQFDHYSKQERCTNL

`O=C(N/N=C/c1ccc(Cl)cc1)c1ccc(CN2CCCC(O)C2)cc1` (stereo unspecified) showed a Ki at Acetylcholinesterase of 7.76 µM. Besides, the Time in the data set with Mus musculus [1] came out at 62.88 s. For the same molecule, the inhibition in [2] is 51%. In data set [3], the Selectivity ratio was 1.27. Besides, the “inhibition (INH)” value with Mus musculus [4] is reported as 27%; in the data set with Mus musculus [5], 42%. Besides, the IC50 with HepG2 and in the data set on SH-SY5Y [6] was greater than 80 µM throughout. In addition, the inhibition at 10 µM with THP-1 was 29%. In addition, the inhibition entry in the data set with Mus musculus [7], in the data set on SH-SY5Y [8] and in the data set with Mus musculus [9] was “Active” in each case. In the data set with Mus musculus [10], the Activity entry is on record as “Non-Toxic”.

`O=C(N/N=C/c1ccc(F)cc1)c1ccc(CN2CCCC(O)C2)cc1` (stereo unspecified) displayed a Ki at Acetylcholinesterase of 13.4 µM. In addition, the Time in the data set with Mus musculus [1] stood at 24.17 s. Moreover, the inhibition in data set [2] worked out at 64%. In data set [3], the Selectivity ratio came out at 0.83. For the same molecule, the “inhibition (INH)” value in the data set on Mus musculus [4] was 34%; with Mus musculus [5], 25%. Also, the IC50 in the data set with HepG2 and in the data set on SH-SY5Y [6] was greater than 80 µM each time. In the data set on THP-1, the inhibition at 10 µM is 31%. Moreover, the inhibition result in the data set with Mus musculus [7] and in the data set with SH-SY5Y [8] was “Active” each time. Further, the inhibition result in the data set on Mus musculus [9] is “inactive”. In addition, the Activity result in the data set on Mus musculus [10] is “Toxic”.
